ChEMBL document CHEMBL1156545, “Unusual C25 steroid isomers with bicyclo[4.4.1]A/B rings from a volcano ash-derived fungus Penicillium citrinum” (J Nat Prod, 2008)
Calls of active or inactive are those of the source. The calls are words filed in the database; no cut-off is given here.

What was measured:
[1] = biological target: T1, G-protein coupled receptor 12 (Homo sapiens) (UniProt P47775); assay: Activity at GPR12 expressed in CHO cells assessed as induction of cAMP production at 10 uM; format: functional, cell-based
T1 sequence (whole entry): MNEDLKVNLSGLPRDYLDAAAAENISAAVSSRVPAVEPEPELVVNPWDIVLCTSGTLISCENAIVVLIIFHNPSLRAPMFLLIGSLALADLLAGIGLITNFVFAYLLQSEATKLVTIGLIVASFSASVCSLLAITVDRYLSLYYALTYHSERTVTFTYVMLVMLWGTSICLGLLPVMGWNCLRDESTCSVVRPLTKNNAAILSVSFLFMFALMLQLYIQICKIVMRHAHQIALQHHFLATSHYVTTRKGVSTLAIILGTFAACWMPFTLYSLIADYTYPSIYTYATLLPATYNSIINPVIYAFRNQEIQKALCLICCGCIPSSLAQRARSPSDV
Procedure, shortened: (§1)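 Test compounds at 10 µM applied to CHO cells transfected with GPR12 and, in parallel, to untransfected wild-type CHO cells, which serve as the receptor-free comparison. The read-out is cAMP production in each cell line. The assay follows literature cAMP methods.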

[2] = tested on: CHO; assay: Induction of cAMP generation in wild-type CHO cells at 10 uM; format: functional, cell-based; settings: Cricetulus griseus; procedure, shortened: as §1

SMILES | Activity [1] | Activity [2]
C/C(=C\[C@H](O)[C@H](C)O)[C@H]1CC[C@H]2C3=CC(=O)[C@H]4CC(=CC[C@H](O)C4)[C@H]3CC[C@]12C | Active | inactive
CO[C@H](/C=C(\C)[C@H]1CC[C@H]2C3=CC(=O)[C@H]4CC(=CC[C@H](O)C4)[C@H]3CC[C@]12C)[C@@H](C)O | Active | inactive
C/C(=C\[C@@H](O)[C@H](C)O)[C@H]1CC[C@H]2C3=CC(=O)[C@H]4CC(=CC[C@H](O)C4)[C@H]3CC[C@]12C | Active | inactive

Now from value to compound, other results behind:

Activity [1] | SMILES | Activity [2]
Active | C[C@@H](O)/C=C/[C@](C)(O)[C@H]1CC[C@H]2C3=CC(=O)[C@H]4CC(=CC[C@H](O)C4)[C@H]3CC[C@@]21C | inactive
Active | C[C@H](O)/C=C/[C@](C)(O)[C@H]1CC[C@H]2C3=CC(=O)[C@H]4CC(=CC[C@H](O)C4)[C@H]3CC[C@@]21C | inactive
